Test [1] concerns Mycobacterium avium subsp. paratuberculosis. Briefly: Antituberculosis activity against Mycobacterium paratuberculosis ATCC 19698 isolated from bovine assessed as lowest drug level producing inhibition at 10^6 CFU of inoculum by MGIT 960 susceptibility test. In kind it is functional. A digest of the protocol:
(§1)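 M. paratuberculosis ATCC 19698 at 10^6 CFU per MGIT ParaTB tube in duplicate, drugs at final 1.0–64.0 μg/ml, 37°C in MGIT 960. Inhibition is the lowest concentration whose time to detection exceeds the 1:100 diluted-inoculum solvent control. No detectable growth means the tube never signals positive through 56 days.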

The test system is the same in test [2]. Nature of the test: Antituberculosis activity against Mycobacterium paratuberculosis ATCC 19698 isolated from bovine assessed as lowest drug level producing inhibition at 10^6 CFU of inoculum by agar counting method. The test is classed as functional. A digest of the protocol:
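ATCC 19698 at 10^6 CFU was exposed to drug (1.0–64.0 μg/ml) in MGIT ParaTB medium at 37°C. Aliquots taken at 3 and 5 days were centrifuged, resuspended in PBS and declumped with glass beads. Serial dilutions were plated in quadruplicate on 7H10/OADC/mycobactin J and counted after 8 weeks. Inhibition is the lowest concentration giving a 2 log10 (99%) CFU reduction.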

For test [3] the test system is unchanged. Nature of the test: Antituberculosis activity against Mycobacterium paratuberculosis ATCC 19698 isolated from bovine assessed as minimum drug level resulting in no detectable growth at 10^6 CFU of inoculum after 56 days by MGIT 960 susceptibility test. In kind it is functional. A digest of the protocol:
as §1

Test [4] has the same test system. Briefly: Antituberculosis activity against Mycobacterium paratuberculosis JTC303 isolated from bovine assessed as minimum drug level required for inhibition by MGIT 960 susceptibility test. In kind it is functional. The method in brief: (§2)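 10^5 to 10^6 CFU from single-cell suspensions inoculated in duplicate into MGIT ParaTB medium with supplement and egg yolk. Drugs were at final 0.5–64.0 μg/ml, with 128.0 μg/ml added for some strains. Tubes were incubated at 37°C in MGIT 960. Inhibition is the lowest concentration giving a time to detection longer than a drug-free 1:100 inoculum control. Killing is no positive signal through 56 days.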

Test [5] shares this test system. Nature of the test: Antituberculosis activity against Mycobacterium paratuberculosis JTC303 isolated from bovine assessed as minimum drug level required for killing after 56 days by MGIT 960 susceptibility test. In kind it is functional. A digest of the protocol:
as §2

The test system is the same in test [6]. Briefly: Antituberculosis activity against Mycobacterium paratuberculosis UCF-4 isolated from Crohn's disease patient assessed as minimum drug level required for inhibition by MGIT 960 susceptibility test. In kind it is functional. The method in brief: as §2
Test [7] has the same test system. Nature of the test: Antituberculosis activity against Mycobacterium paratuberculosis UCF-4 isolated from Crohn's disease patient assessed as minimum drug level required for killing after 56 days by MGIT 960 susceptibility test. The test is classed as functional. The method in brief:
as §2

For test [8] the test system is unchanged. Briefly: Antituberculosis activity against Mycobacterium paratuberculosis UCF-5 isolated from Crohn's disease patient assessed as minimum drug level required for inhibition by MGIT 960 susceptibility test. In kind it is functional. The method in brief:
as §2

Test [9] has the same test system. Briefly: Antituberculosis activity against Mycobacterium paratuberculosis UCF-5 isolated from Crohn's disease patient assessed as minimum drug level required for killing after 56 days by MGIT 960 susceptibility test. In kind it is functional. A digest of the protocol:
as §2

Test [10] has the same test system. Briefly: Antituberculosis activity against Mycobacterium paratuberculosis UCF-7 isolated from Crohn's disease patient assessed as minimum drug level required for inhibition by MGIT 960 susceptibility test. The test is classed as functional. The method in brief:
as §2

Test [11] shares this test system. Nature of the test: Antituberculosis activity against Mycobacterium paratuberculosis UCF-7 isolated from Crohn's disease patient assessed as minimum drug level required for killing after 56 days by MGIT 960 susceptibility test. The test is classed as functional. The method in brief: as §2
Test [12] shares this test system. Nature of the test: Antituberculosis activity against Mycobacterium paratuberculosis B213 isolated from bovine assessed as minimum drug level required for inhibition by MGIT 960 susceptibility test. In kind it is functional. The method in brief: as §2
For test [13] the test system is unchanged. Nature of the test: Antituberculosis activity against Mycobacterium paratuberculosis B213 isolated from bovine assessed as minimum drug level required for killing after 56 days by MGIT 960 susceptibility test. In kind it is functional. The method in brief: as §2
Test [14] shares this test system. Briefly: Antituberculosis activity against Mycobacterium paratuberculosis B236 isolated from bovine assessed as minimum drug level required for inhibition by MGIT 960 susceptibility test. The test is classed as functional. A digest of the protocol:
as §2

For test [15] the test system is unchanged. Nature of the test: Antituberculosis activity against Mycobacterium paratuberculosis B236 isolated from bovine assessed as minimum drug level required for killing after 56 days by MGIT 960 susceptibility test. The test is classed as functional. A digest of the protocol: as §2
For test [16] the test system is unchanged. Nature of the test: Antituberculosis activity against Mycobacterium paratuberculosis B238 isolated from bovine assessed as minimum drug level required for inhibition by MGIT 960 susceptibility test. The test is classed as functional. The method in brief: as §2
For test [17] the test system is unchanged. Briefly: Antituberculosis activity against Mycobacterium paratuberculosis B238 isolated from bovine assessed as minimum drug level required for killing after 56 days by MGIT 960 susceptibility test. The test is classed as functional. A digest of the protocol:
as §2

Test [18] has as its system Mycobacterium avium. Nature of the test: Antituberculosis activity against Mycobacterium avium ATCC 35712 isolated from chicken assessed as minimum drug level required for inhibition by MGIT 960 susceptibility test. In kind it is functional. The method in brief: as §2
Test [19] has as its system Mycobacterium avium. Briefly: Antituberculosis activity against Mycobacterium avium ATCC 35712 isolated from chicken assessed as minimum drug level required for killing after 56 days by MGIT 960 susceptibility test. In kind it is functional. The method in brief:
as §2

The test system of test [20] is Mycobacterium avium subsp. paratuberculosis. Nature of the test: Antituberculosis activity against Mycobacterium paratuberculosis UCF-7 isolated from Crohn's disease patient assessed as colony counts at 2 ug after 12 days by MGIT 960 susceptibility test. In kind it is functional.
Test [21] shares this test system. Briefly: Antituberculosis activity against Mycobacterium paratuberculosis UCF-7 isolated from Crohn's disease patient assessed as colony counts at 4 ug after 12 days by MGIT 960 susceptibility test. In kind it is functional.
The test system is the same in test [22]. Nature of the test: Antituberculosis activity against Mycobacterium paratuberculosis ATCC 19698 isolated from bovine assessed as viability after 5 to 8 days by standard plate count method.

With `O=C(O)c1cn(C2CC2)c2cc(N3CCNCC3)c(F)cc2c1=O` [CIPROFLOXACIN], the Activity in [1] was 1 µg/mL; in test [2] it was 1 µg/mL; in [3], 32 µg/mL; in [4] it was 2 µg/mL; in [5], 8 µg/mL; in test [6], 1 µg/mL. Besides, the Activity was determined as 4 µg/mL in test [7]; 2 µg/mL in test [8]; 4 µg/mL in [9]; 1 µg/mL in test [10]; 4 µg/mL in test [11]; 4 µg/mL in test [12]. Besides, the Activity in test [13] turned out to be 16 µg/mL; in test [14], 4 µg/mL; in test [15], 16 µg/mL; in test [16] it was 4 µg/mL; in test [17] it was 16 µg/mL; in the test with Mycobacterium avium [18], 16 µg/mL. For the same compound, the Activity in the test with Mycobacterium avium [19] came out at 64 µg/mL. The figures for the log10CFU/ml in test [20], in test [21] and in [22] were 1.98, 0.76 and 1, respectively.

(Values after ChEMBL document CHEMBL1151475, “Thiopurine drugs azathioprine and 6-mercaptopurine inhibit Mycobacterium paratuberculosis growth in vitro” (2008).)
